For seven molecules, IC50 and EC50 results are on record in ChEMBL document CHEMBL5316292 (J Med Chem, 2023).

The IC50 is the point on the concentration scale where inhibition reaches its midpoint. A lower IC50 goes with greater potency. Broadly, the EC50 is the concentration at which the effect is half-maximal.

For data set [1], the target named is T1, Bromodomain-containing protein 3 (Homo sapiens, UniProt Q15059). As to the kind of experiment: Inhibition of BRD3-BD2 (unknown origin) by fluorescence polarization assay. The method, boiled down:
(§1)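 FP competition assay using the fluorescein-labeled PCC conjugate (4 nM) as tracer. Recombinant His-tagged BRD bromodomain (20–400 nM) in 50 mM HEPES pH 7.4, 150 mM NaCl, 0.5 mM TCEP, 0.05% Tween-20. DMSO-matched serial dilutions were added and the plate incubated. Read at ex 485/em 535 nm, with G-factor zeroed on tracer alone. Triplicate data were curve-fitted, error SEM.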
In general terms: In fluorescence polarisation assays a small probe gives low polarisation when free and higher when bound to something large.

The subject of a further data set is PC-3. As to the kind of experiment: Antiproliferative activity against androgen-insensitive human PC-3 cells assessed as reduction in cell viability measured after 72 hrs by MTS assay. It is filed as functional, cell-based. As to conditions: PC-3, 72 h. The method, boiled down:
(§2)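 MTS viability assay run in triplicate wells. Serial dilutions in DMSO were given, with DMSO as negative control and doxorubicin as positive control, and incubated 72 h. MTS reagent was added for 2 h and absorbance read at 490 nm. % cytotoxicity = (A_medium − A_treatment)/A_medium × 100. EC50 ± SD was taken from dose-response curves of at least three independent experiments.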
In general terms: Tetrazolium dyes change colour on reduction, which living cells bring about.

The subject of the next data set is DU-145. The experiment in a line: Antiproliferative activity against AR-negative human DU-145 cells assessed as reduction in cell viability measured after 72 hrs by MTS assay. Conditions: DU-145, 72 h.
Data set [2] is described as follows: Cytotoxicity against HFF cells assessed as reduction in cell viability measured after 72 hrs by MTS assay. It is filed as toxicity, cell-based. As to conditions: human. The gist of the method:
as §2

For data set [3], the target named is T2, Bromodomain-containing protein 4 (Homo sapiens, UniProt O60885). The experiment in a line: Inhibition of BRD4-BD1 (unknown origin) by fluorescence polarization assay. The gist of the method:
as §1

A short description of data set [4]: Antiproliferative activity against human Androgen-resistant 22Rv1 cells assessed as reduction in cell viability measured after 72 hrs by MTS assay. As to conditions: 22Rv1, 72 h. Type of data set: functional, cell-based. The method, boiled down:
as §2

Data set [5] deals with T2, Bromodomain-containing protein 4. As to the kind of experiment: Inhibition of BRD4-BD2 (unknown origin) by fluorescence polarization assay. The method, boiled down: as §1
The subject of the next data set is LNCaP. As to the kind of experiment: Antiproliferative activity against androgen-sensitive human LNCaP cells assessed as reduction in cell viability measured after 72 hrs by MTS assay. It is filed as functional, cell-based. The gist of the method:
as §2

The target in data set [6] is T1, Bromodomain-containing protein 3. The experiment in a line: Inhibition of BRD3-BD1 (unknown origin) by fluorescence polarization assay. The gist of the method:
as §1

The next data set deals with VCaP. As to the kind of experiment: Antiproliferative activity against AR-positive human VCaP cells assessed as reduction in cell viability measured after 72 hrs by MTS assay. It is filed as functional, cell-based. The method, boiled down: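 VCaP cells in 96-well plates, compound serially diluted in DMSO and run in triplicate wells for 72 h. MTS reagent added for 2 h, absorbance read at 490 nm. % cytotoxicity = (A_medium − A_treatment)/A_medium × 100. EC50 and SD taken from dose-response curves, at least three independent experiments.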

A short description of data set [7]: Cytotoxicity against human WI-38 cells assessed as reduction in cell viability measured after 72 hrs by MTS assay. Type of data set: toxicity, cell-based. The method, boiled down: as §2

T1 sequence (Q15059 whole entry): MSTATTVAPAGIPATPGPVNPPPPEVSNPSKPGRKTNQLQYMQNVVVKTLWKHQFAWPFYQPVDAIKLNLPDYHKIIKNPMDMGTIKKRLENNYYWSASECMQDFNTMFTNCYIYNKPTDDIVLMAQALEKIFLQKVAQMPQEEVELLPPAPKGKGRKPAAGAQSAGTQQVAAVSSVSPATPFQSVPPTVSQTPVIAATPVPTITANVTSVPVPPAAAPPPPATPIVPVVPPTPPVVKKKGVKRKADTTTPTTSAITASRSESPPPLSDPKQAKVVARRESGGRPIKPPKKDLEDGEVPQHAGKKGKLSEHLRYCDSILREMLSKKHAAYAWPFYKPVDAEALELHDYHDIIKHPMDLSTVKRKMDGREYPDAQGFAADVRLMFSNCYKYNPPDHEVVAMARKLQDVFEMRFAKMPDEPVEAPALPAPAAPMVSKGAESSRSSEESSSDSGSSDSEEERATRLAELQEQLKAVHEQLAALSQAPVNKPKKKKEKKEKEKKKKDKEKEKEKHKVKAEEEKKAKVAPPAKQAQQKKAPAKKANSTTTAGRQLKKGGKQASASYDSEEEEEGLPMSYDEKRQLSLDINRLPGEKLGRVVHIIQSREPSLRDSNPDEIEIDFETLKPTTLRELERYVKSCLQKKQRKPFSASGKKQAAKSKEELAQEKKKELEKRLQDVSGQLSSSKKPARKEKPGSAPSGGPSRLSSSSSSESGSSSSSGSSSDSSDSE

Regarding `CC(=O)OC[C@]12CC[C@H]3[C@@H](C[C@H]4O[C@]45CCCC(=O)[C@]35C)[C@]1(O)CC[C@@]2(O)[C@@](C)(O)[C@H]1C[C@@H](C)[C@@H](C)C(=O)O1`, the IC50 was > 20000 nM in [1], 3870 nM in data set [3], 1830 nM in data set [5] and > 20000 nM in data set [6]. Moreover, the half-maximal effective concentration (EC50) (in the data set on PC-3; in the data set on DU-145; in [4]; with LNCaP) was > 2000 nM throughout. Further, the EC50 at 72 h in [2] was > 2000 nM.

As for `CC1=C(CO)C(=O)O[C@@H]([C@@H](C)[C@H]2CC[C@H]3[C@@H]4C[C@H]5O[C@]56[C@@H](O)C=CC(=O)[C@]6(C)[C@H]4CC[C@]23C)C1` [WITHAFERIN A], the IC50 in data set [1], in data set [3], in data set [5] and in [6] was > 20000 nM throughout. In addition, the EC50 with PC-3 came to 410 nM; in the data set on LNCaP it was 870 nM. Also, in data set [2], the EC50 at 72 h is > 6800 nM.

Take `CC1=C(C)C(=O)O[C@@H]([C@](C)(O)[C@]2(O)CC[C@@]3(O)[C@@H]4C[C@H]5O[C@]56CC=CC(=O)[C@]6(C)[C@H]4CC[C@]23C)C1` [WITHANOLIDE E]: the IC50 in data set [1] turned out to be 720 nM; in data set [3], 556 nM; in [5] it was 1520 nM; in [6] it was 2950 nM. For the same molecule, the EC50 at 72 h in data set [2] was > 10000 nM. In addition, the EC50 turned out to be 70 nM in data set [4] and 60 nM in the data set on LNCaP.

`CC1=C(CO)C[C@H]([C@](C)(O)[C@]2(O)CC[C@@]3(O)[C@@H]4C[C@H]5O[C@]56CC=CC(=O)[C@]6(C)[C@H]4CC[C@]23C)OC1=O`: the IC50 in data set [1] was > 20000 nM; in [3], 281 nM; in [5], > 20000 nM; in data set [6], 736 nM. In addition, the EC50 in the data set on VCaP is 1110 nM; with PC-3, 2900 nM; with DU-145, > 5000 nM; in the data set with LNCaP, 2780 nM. Also, in data set [7], the EC50 at 72 h was > 5000 nM.

Turning to `C[C@H]1C[C@H]([C@](C)(O)[C@]2(O)CC[C@@]3(O)[C@@H]4C[C@H]5O[C@]56CC=CC(=O)[C@]6(C)[C@H]4CC[C@]23C)OC(=O)[C@@H]1C`, in [2], the EC50 at 72 h was > 2000 nM. Besides, the EC50 was determined as 210 nM in data set [4] and 290 nM in the data set with LNCaP.

On to `CC(=O)OC[C@]12CC[C@H]3[C@@H](CC=C4CC=CC(=O)[C@@]43C)[C@]1(O)CC[C@@]2(O)[C@@](C)(O)[C@H]1CC(C)=C(C)C(=O)O1`, for which the IC50 in [1] came to 15800 nM; in [3] it was 19.3 nM; in data set [5], 3920 nM; in data set [6], 18 nM. Also, the EC50 with PC-3 is 130 nM; in data set [4], 70 nM; in the data set with LNCaP it was 130 nM. Moreover, the EC50 at 72 h in data set [2] was > 3000 nM.

With `CC(=O)OC[C@]12CC[C@H]3[C@@H](CC=C4C=CCC(=O)[C@@]43C)[C@]1(O)CC[C@@]2(O)[C@@](C)(O)[C@H]1CC(C)=C(C)C(=O)O1`, the IC50 was found to be 131 nM in data set [1], 909 nM in data set [3], 294 nM in data set [5] and 262 nM in [6]. For the same molecule, the EC50 in the data set with PC-3 came out at 3100 nM; in the data set with LNCaP it was 1100 nM. Besides, the EC50 at 72 h in [2] is > 3000 nM.
